# Publication PMC9530613 (Redox Biology, 2022)
# pIC50: −log10 of the molar value.
# How the values were obtained:
# SH-SY5Y cells [1] = assay: Aβ1-42 amyloid toxicity assay, CCK-8; type: cell-based, human
# Summary of the method: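 Human neuroblastoma SH-SY5Y cells in MEM-F12 (1:1) with 15% FBS, at 37 °C and 5% CO2, grown to 70% confluence. Monomer-rich Aβ1-42 (HFIP-treated, sonicated) added at 20 μM with or without varying test compound concentrations, ± I3MT3, for 24 h; scrambled Aβ peptide as control. CCK-8 added for 3 h at 37 °C, absorbance at 450 nm. One-way ANOVA with Tukey test.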
# SH-SY5Y cells [2] = assay: Hydrogen peroxide cytotoxicity, SRB assay; type: cell-based, human; conditions: in the presence of I3MT3
# Summary of the method: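 SH-SY5Y cells (MEM-F12, 15% FBS, 37 °C, 5% CO2) exposed to 100 μM H2O2 ± test compound ± I3MT3 for 24 h at 37 °C. Fixed with 10% TCA for 1 h at 4 °C, washed, then stained 1 h at room temperature with 0.04% w/v SRB in 1% acetic acid. Washed with 1% acetic acid, dried, dye dissolved in 10 mM Tris base (pH 10.5), A510 read. One-way ANOVA with Tukey test.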
# [3] = DPPH radical scavenging assay; type: biochemical; conditions: read-out: IC50, DPPH radical scavenging; DPPH 150 μM, 30 min, room temperature
# Summary of the method: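 Test compound at various concentrations incubated with DPPH (150 μM in 80% ethanol) for 30 min at room temperature. Radical scavenging read as absorbance at 517 nm.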
Compound,effect of 3MST inhibitor on protective effect of sulfanegen against Aβ1-42 toxicity (SH-SY5Y cells [1]; Aβ1-42 20 μM + sulfanegen + I3MT3),"exacerbation of Aβ1-42 cytotoxicity, rise over Aβ1-42 alone (SH-SY5Y cells [1]; in the presence of I3MT3) [%]","exacerbation of H2O2 cytotoxicity, rise over H2O2 alone (SH-SY5Y cells [2]) [%]",pIC50 [3]
Cc1cc(=O)[nH]c(SCC(=O)c2cccc3ccccc23)n1 [I3MT3],completely abolished,10,20,
O=C1O[C@H]([C@@H](O)CO)C(O)=C1O [ascorbic acid],,,,3.85
